In brackets after ≈: the same amount, converted by molar mass.

Data set [1] in a line: Partition coefficient was determined in an octanol/ pH 7.4 phosphate buffer system. In kind it is physicochemical. The conditions noted are these: octanol/water.
Data set [2] is described as follows: Solubility was measured in pH 7.4 phosphate buffer. In kind it is physicochemical. The method, boiled down: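 Solubility in pH 7.4 phosphate buffer, quantified by HPLC.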
A short description of data set [3]: Half life time was observed by 50% conversion to compound 1 at pH 1.5. In kind it is ADME. The gist of the method:
(§1)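 Aliquots taken at set intervals; prodrug, parent and internal standard quantified by reversed-phase HPLC with UV detection (alkyl phenyl column, 50 °C, phosphate/CH3CN gradient). t1/2 of drug consumed; mean of at least two determinations.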

Data set [4] is described as follows: Half life time was observed by 50% conversion to compound 1 at pH 7.4. In kind it is ADME. The gist of the method:
as §1

For data set [5], the species on record is Mustela putorius furo. The data set can be described thus: Increased contractile force of ferret papillary muscle. In kind it is functional, Muscle tissue. The gist of the method: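 Isolated ferret papillary muscle, 30-min preincubation with compound; value is the concentration (μM) giving a 20% increase in contractile force. Mean of at least two determinations, with and without 1 μM propranolol co-administration.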

The species entered for data set [6] is Canis familiaris. Put plainly: Half life time was observed by 50% conversion to compound 1 in dog plasma. In kind it is ADME, Canis lupus familiaris. The conditions noted are these: in vitro. The gist of the method: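 Prodrug with internal standard diluted 1:100 from stock in 0.05 M NaH2PO4/0.1% H3PO4 into fasted canine plasma, held at 37 °C. Conversion to parent followed by HPLC; half-life of drug consumed.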

Data set [7] can be described thus: Inhibition of c-AMP phosphodiesterase.

Molecule `CCc1nc(O)n(C(=O)C(C)C)c1C(=O)c1ccc(-n2ccnc2C)cc1` came in with a Partition coefficient in data set [1] of more than 200. The same molecule gave a solubility in data set [2] of 10 µM (≈ 3.66 µg/mL). The T1/2 turned out to be 132 h in data set [3], 8 h in data set [4] and 0.783 h in data set [6]. In addition, in data set [5], the C20 amounted to 0.3 µM.

`CCc1nc(O)n(Cc2ccccc2)c1C(=O)c1ccc(-n2ccnc2C)cc1`: the C20 in data set [5] stood at 13 µM.

In data set [1], `CCc1nc(O)n(C(C)=O)c1C(=O)c1ccc(-n2ccnc2C)cc1` showed a Partition coefficient of 26. Further, the concentration in solution in data set [2] (solubility) was 40 µM (≈ 13.5 µg/mL). Besides, the values for the T1/2 in data set [3], in data set [4] and in data set [6] were 21 h, 8 h and 0.5 h, respectively. The molecule further returned a C20 in data set [5] of 0.2 µM.

For the molecule `CCc1nc(O)n(C(=O)c2ccccc2)c1C(=O)c1ccc(-n2ccnc2C)cc1`, in data set [1], the Partition coefficient is recorded as 92. The solubility in data set [2] came to 23 µM (≈ 9.21 µg/mL). Moreover, the T1/2 in data set [3] was 263 h; in data set [4] it was 25 h; in data set [6], 0.633 h. The molecule further came in with a C20 in data set [5] of 0.2 µM. Besides, half-maximal inhibition in data set [7] (IC50) required 157 µM.

In data set [2], `CCc1nc(O)n(C(=O)Cc2ccccc2)c1C(=O)c1ccc(-n2ccnc2C)cc1` returned a solubility of 25 µM (≈ 10.4 µg/mL). The values for the T1/2 in data set [3] and in data set [4] were 39 h and 1.5 h, respectively. For the same molecule, in data set [5], the C20 is 0.2 µM.

For the molecule `CCC(=O)n1c(O)nc(CC)c1C(=O)c1ccc(-n2ccnc2C)cc1`, the Partition coefficient in data set [1] was found to be 52. In addition, the concentration in solution in data set [2] (solubility) was 30 µM (≈ 10.6 µg/mL). Further, the T1/2 in data set [3] was 17 h; in data set [4] it was 6 h; in data set [6] it was 0.5 h. This molecule had a C20 in data set [5] of 0.3 µM.

In turn, `CCc1[nH]c(O)nc1C(=O)c1ccc(-n2ccnc2C)cc1` displayed a Partition coefficient in data set [1] of 7. In data set [2], this molecule gave a solubility of 44 µM (≈ 13 µg/mL). Moreover, in data set [5], the C20 was determined as 0.5 µM.

For orientation: solubility means how much of the substance goes into solution per volume. The low end stands for a poorly soluble substance, the high end for a readily soluble substance. What is called IC50 is the concentration needed to halve the response being measured. A high value points to weaker potency.

The values above are taken from ChEMBL document CHEMBL1126324, “Cardiotonic agents. 7. Prodrug derivatives of 4-ethyl-1,3-dihydro- 5-[4-(2-methyl-1H-imidazol-1-yl)benzoyl]-2H-imidazol-2-one” (J Med Chem, 1992).
